Most compounds without a hit are left out; they make up all but 6.4% or so of the library.
H69AR inhibit: blocks growth of human H69AR lung tumor cells; AID 598; viability, % at 10 µM; H69AR lung tumor viability, ATP luminescence, 72 h; hits give low values; hit rate 6% among 85,000;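 active = viability at or below 40%; inactive = viability above 40%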;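 also: multidrug resistant small cell line overexpressing MRP-1 efflux transporter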
Lung fibro prol: blocks proliferation of human lung fibroblasts. LL 47 human lung fibroblast viability, ATP luminescence; hits give low values. viability, % at 10 µM. hit rate 1.1% among 85,000. AID 719;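 active = viability at or below 50% in the single dose screen; inactive = viability above 50%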;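 also: compound exposure lasted 72 h before the ATP readout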
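Times – overnight cell rest, 72 h compound treatment at 37 °C · Test system – human lung fibroblast line LL 47, low passage · Amount – 1,150 cells in each well · Controls – cell-only wells, no compound · Doses – 0.1% DMSO in all compound wells · Measured by – CellTiter-Glo luminescence · Buffer or medium – IMEM plus 15% FBS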
HUVEC prolif 384: human endothelial cell proliferation inhibition. HUVEC proliferation, CellTiter-Glo luminescence, 72 h; hits give low values. viability, % at 10 µM (by protocol). hit rate 1.1% among 86,000;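 active = viability at or below 30%; inactive = viability above 30%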
Jurkat viability: cytotoxicity toward Jurkat cells; Jurkat E6.1 viability, ATP luminescence, 48 h; inhibition, % at 4 µM; hit rate 1.2% among 56,000;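 active = inhibition above the mean inhibition of all tested compounds plus 3 SD, cut at about 28% in these data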
A number is an active result; – = inactive; · = no result shown.

SMILES	H69AR inhibit	Lung fibro prol	HUVEC prolif 384	Jurkat viability
N=c1c2c(-c3ccccc3)c(-c3ccccc3)n(Cc3ccco3)c2ncn1CCN1CCOCC1	35.7	47.0	18.5	–
Cc1cc(/C=N/n2cnnc2)c(C)n1-c1ccccc1	–	–	–	·
Cc1ccc(C(=O)N2CCc3ccccc32)cc1	–	–	–	·
COCCOC(=O)c1c(C)nc(SCC(=O)Nc2ccc(C)cc2)c(C#N)c1-c1ccco1	–	–	–	·
Cc1ccc2c(c1)CCCN2C(=O)c1ccoc1C	34.0	–	–	–
Cc1cc(/C=N/n2cnnc2)c(C)n1-c1ccc(OCc2ccc(Cl)cc2Cl)cc1	5.8	–	2.6	·
Cc1cc(N2CCOCC2)nc(NCc2ccccc2)n1	–	–	–	–
CC(=O)Nc1ccc2[nH]c(C)cc(=O)c2c1	–	–	–	·
Nc1ccc(-c2nc3c(Cl)c(N)ccc3[nH]2)cc1	21	–	–	–
CCOC(=O)C(NC(C)=O)(Nc1ccc(S(=O)(=O)Nc2ccncn2)cc1)C(F)(F)F (configuration not stated)	–	–	–	·
O=C(Oc1ccnc2cc(Cl)ccc12)N1CCCCCC1	26	–	–	–
N#Cc1c(NC(=O)c2ccccc2)sc2c1CCC2	21	–	–	·
COC(=O)c1cc(=O)n(Cc2ccc3c(c2)OCO3)c(=Nc2ccc(F)c(Cl)c2)s1	33	–	–	·
Cc1cc(/C=N/n2cnnc2)c(C)n1-c1ccc(Cl)cc1Cl	–	–	–	–
Cc1ccc(C=Nc2ccccc2C(N)=O)cc1	22	–	–	·
C=CCn1c(SCc2nc3ccccc3c(=O)[nH]2)nc2ccccc2c1=O	5.6	–	–	·
OC(CNC1CCCCC1)CN1CCN(CC(O)CNC2CCCCC2)CC1 (configuration not stated)	–	–	–	–
COC(=O)COc1ccc(Oc2cc(C)nc(SC)n2)nn1	–	–	–	–
c1ccc(-c2nc3nonc3nc2-c2ccccc2)cc1	1.9	16.8	–	–
COc1ccccc1N1CCN(C(=O)c2oc3cc(C)cc(C)c3c2C)CC1	23.1	–	–	·
CCOc1cc(C)c(C(C)C)cc1S(=O)(=O)NCc1ccccn1	·	–	–	–
CCOC(=O)N1CCC(NC(=O)c2cc(S(=O)(=O)N(CC)CC)ccc2F)CC1	–	–	–	·
COc1ccc(N2C(=O)NC3CC2(C)Oc2ccccc23)cc1OC (configuration not stated)	25.8	–	–	–
CN(C)CCCNS(=O)(=O)c1cc(Cl)ccc1Cl	–	–	–	–
C=CCN1C(=O)C(O)(CC(=O)c2ccc(-n3cccc3)cc2)c2ccccc21 (configuration not stated)	–	–	–	–
SMILES	H69AR inhibit	Lung fibro prol	HUVEC prolif 384	Jurkat viability
Cn1c(-c2ccccc2)cc2c3no[n+]([O-])c3ccc21	19	26	14	78
CCS(=O)(=O)NCCc1cc2c(OC)ccc(OC)c2[nH]c1=O	–	–	–	–
COc1cc2c(cc1NC(=O)C1CCCO1)oc1ccccc12 (configuration not stated)	35	–	–	–
Cc1cccc(OCCSc2cc(C)nc(N)n2)c1	–	–	–	–
CC1(C)CC(=O)C2=C(C1)OC(N)=C(C#N)C2C#Cc1ccccc1 (configuration not stated)	1.7	–	–	–
C=C(c1ccc(O)cc1)c1ccc(O)cc1	22.6	·	–	–
CCN1CCCC1CNC(=O)c1ccc(CS(=O)(=O)c2ccccc2C)o1 (configuration not stated)	–	–	–	–
O=C(OCC(=O)N1CCc2ccccc21)C1=COCCO1	28	–	–	–
N#Cc1c(-c2ccco2)cc(-c2cccnc2)nc1N	–	–	–	–
CC(=O)NCCn1c(SCc2ccc(C)cc2C)nc2ccccc2c1=O	–	–	–	·
O=C(Nc1ccc2nc(-c3cccnc3)[nH]c2c1)c1ccco1	–	–	–	–
CCc1cccc2c(C(=O)COC(=O)c3nn(C)c(=O)c4ccccc34)c[nH]c12	–	–	–	·
CC1=C(C#N)C(c2cccnc2)C2=C(CC(c3ccc(Cl)cc3)CC2=O)N1 (configuration not stated)	–	–	–	·
COc1cc2ccccc2cc1C(=O)Nc1ccc(N2CCN(C)CC2)cc1	7.1	–	9.0	–
CCCSc1nc(NCc2ccco2)c2c3c(sc2n1)COC(C)(C)C3	33.6	–	–	·
CCCCCn1c(SCCN2CCOCC2)nc2c1c(=O)[nH]c(=O)n2C	–	–	–	–
Cn1c(=O)[nH]c(=O)c2c1nc(CN1CCN(c3cccc(Cl)c3)CC1)n2CCCc1ccccc1	–	–	–	–
C/C=C(/C(=C/C)c1ccc(O)cc1)c1ccc(O)cc1	20.6	–	–	·
COc1ccccc1NC(=O)C1=C(C)Nc2nnnn2C1c1ccccc1OC (configuration not stated)	–	–	–	–
C=CCN1C(=O)C2(NNc3ccccc3O2)c2ccccc21 (configuration not stated)	12.7	–	22.8	·
CCOc1ccc(S(=O)(=O)NCc2ccc(F)cc2)c2cccnc12	–	–	–	–
O=c1cc(N2CCN(c3ccc(F)cc3)CC2)[nH]c(=O)n1C1CCCCC1	35	–	–	–
CCn1cc([N+](=O)[O-])c(C(=O)N2N=C(c3ccc4ccccc4c3)CC2c2cc(Br)ccc2O)n1 (configuration not stated)	14	–	10	·
O=C(CN1CCOc2ccccc21)N1CCCC1	–	–	–	–
CC(C)(C)NC(=O)c1cccc(NC(=O)c2ccc(NC(=O)c3ccco3)cc2)c1	33	–	–	–
SMILES	H69AR inhibit	Lung fibro prol	HUVEC prolif 384	Jurkat viability
C#CCN(C#N)c1nc(NCC)nc(NC(C)C)n1	–	–	–	–
CCOC(=O)c1sc(NC(=O)CSc2n[nH]c(-c3ccccc3)n2)c(C#N)c1C	–	–	–	–
CN1CCN(/C=N/C2=C(C#N)C(c3ccccc3)C3=C(CC(C)(C)CC3=O)O2)CC1 (configuration not stated)	39	–	–	·
Cc1cccc2c1N(CCCOc1ccc(C(C)(C)C)cc1)C(=O)C2=O	0.8	–	1.6	·
Cc1nn(-c2ccc(Cl)cc2)c2[nH]c(=O)c(CNCc3ccc4c(c3)OCO4)cc12	32	–	–	–
CCCCCn1c(N2CCC(Cc3ccccc3)CC2)nc2c1c(=O)[nH]c(=O)n2C	19.6	–	7.5	–
O=C(CN1/C(=C(/O)c2ccccc2)C(=O)c2ccccc2S1(=O)=O)c1ccccc1	28.4	–	–	·
COc1ccc(-c2nn(C)c3sc(C(=O)NCc4ccco4)cc23)cc1OC	–	–	–	–
Cc1cccc(N2CCN(C(=O)c3ccncc3)CC2)c1C	21.4	–	–	60.0
Cc1cc(NC(=O)c2cncc(Br)c2)n(-c2ccccn2)n1	37	–	–	·
O=S(=O)(c1ccc(Br)cc1)N1CCN(c2ccc3nnc(-c4ccccc4)n3n2)CC1	30	–	–	·
